One may read the IC50 as the concentration that inhibits the measured activity by half.

We go through 13 molecules from ChEMBL document CHEMBL4251686, “Withaferin A and Withanolide D Analogues with Dual Heat-Shock-Inducing and Cytotoxic Activities: Semisynthesis and Biological Evaluation” (J Nat Prod, 2018).

Assay [1] concerns HEK-293T. Briefly: Induction of heat shock response in GFP-tagged human 293T cells after overnight incubation by luciferase reporter gene based luminometric method relative to control. The format is functional. On the technique in general: A reporter such as luciferase makes a cellular process visible.
Assay [2] is described as follows: Cytotoxicity against human CHP100 cells assessed as reduction in cell viability after 24 hrs by resazurin dye based Alamar blue assay. In kind it is functional. The note with it: CHP100, 24 h. On the technique in general: Resazurin is reduced to fluorescent resorufin, in cell work by metabolically active cells.
The test system of assay [3] is HEK-293T. Briefly: Cytotoxicity against human 293T cells assessed as reduction in cell viability after 72 hrs by resazurin dye based Alamar blue assay. The format is functional.
Assay [4] has as its system HEK-293T. Briefly: Ratio of induction of heat shock response in GFP-tagged human 293T cells to IC50 for cytotoxicity against human 293T cells. In kind it is functional.
Assay [5] relates to HEK-293T. Briefly: Induction of heat shock response in GFP-tagged human 293T cells at 1 to 5 uM after overnight incubation by luciferase reporter gene based luminometric method. In kind it is functional, cell-based. In short, it runs like this: (§1)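 Heat-shock reporter 293T cells (GFP–firefly luciferase under HSP70B′ promoter elements, FACS-enriched high responders) were seeded at 20 000 cells/well in 384-well plates and exposed to compounds at 1.0 or 5.0 μM overnight. Luciferase activity measured by luminometer. Maximal induction expressed as fold over control (Log2), mean of two biological replicates.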

The subject of assay [6] is HEK-293T. Briefly: Induction of heat shock response in GFP-tagged human 293T cells at 1 uM after overnight incubation by luciferase reporter gene based luminometric method. In kind it is functional, cell-based. Put shortly: as §1
The test system of assay [7] is HEK-293T. Briefly: Induction of heat shock response in GFP-tagged human 293T cells at 5 uM after overnight incubation by luciferase reporter gene based luminometric method. In kind it is functional, cell-based. In short, it runs like this:
as §1

Each structure is given as a SMILES string. Activity calls are given as the source filed them. The calls are words filed in the database; no cut-off is given here. Residues, ends and D or L forms follow the SMILES beside them. *: point of attachment. Cbz = O=C(OCc1ccccc1)*

In the case of `CC(C)c1cc(-c2n[nH]c(=O)n2-c2ccc3c(ccn3C)c2)c(O)cc1O` [GANETESPIB], the AUC in assay [1] was 59.

`CC(=O)OCC1=C(C)C[C@H]([C@@H](C)[C@H]2CC[C@H]3[C@@H]4C[C@H]5O[C@]56[C@@H](OC(C)=O)C=CC(=O)[C@]6(C)[C@H]4C[C@@H](OC(C)=O)[C@]23C)OC1=O`: the values for the IC50 in assay [2] and in assay [3] were 120 nM and 116 nM, respectively. The molecule further gave an AUC in assay [1] of 419. For the same molecule, the Ratio in assay [4] came out at 3.61. Further, in assay [5], the outcome was Active.

For `CC1=C(CO)C(=O)O[C@@H]([C@@H](C)[C@H]2CC[C@H]3[C@@H]4C[C@H]5O[C@]56[C@@H](O)C=CC(=O)[C@]6(C)[C@H]4CC[C@]23C)C1` [WITHAFERIN A], the IC50 came out at 424 nM in assay [2] and 299 nM in assay [3]. Besides, the AUC in assay [1] stood at 68. For the same molecule, the Ratio in assay [4] was 0.23. Further, the result in assay [5] was Active.

Turning to `CC1=C(C)C(=O)O[C@@H]([C@](C)(O)[C@H]2CC[C@H]3[C@@H]4C[C@H]5O[C@]56C(=O)C=CC(=O)[C@]6(C)[C@H]4CC[C@]23C)C1`, in assay [6], the outcome was Active.

Take `CC(=O)OCC1=C(C)C[C@H]([C@@H](C)[C@H]2CC[C@H]3[C@@H]4C[C@H]5O[C@]56[C@H](OC(C)=O)C=CC(=O)[C@]6(C)[C@H]4CC[C@]23C)OC1=O`: the result in assay [5] was Active.

Regarding `CC(=O)OCC1=C(C)C[C@H]([C@@H](C)[C@H]2[C@@H](OC(C)=O)C[C@H]3[C@@H]4C[C@H](I)[C@]5(O)[C@@H](OC(C)=O)C=CC(=O)[C@]5(C)[C@H]4CC[C@]23C)OC1=O`, the IC50 turned out to be 466 nM in assay [2] and 417 nM in assay [3]. Further, in assay [1], the AUC stood at 235. In assay [4], the Ratio was determined as 0.56. Further, in assay [5], the outcome was Active.

For `CC(C)C[C@@H](C=O)NC(=O)[C@H](CC(C)C)NC(=O)[C@H](CC(C)C)NC(=O)OCc1ccccc1` [MG-132] (Cbz-Leu-Leu-Leu-aldehyde), the AUC in assay [1] turned out to be 332.

For `CC(=O)O[C@H]1C[C@H]2[C@@H]3C[C@H]4O[C@]45[C@@H](OC(C)=O)C=CC(=O)[C@]5(C)[C@H]3CC[C@]2(C)[C@H]1[C@@](C)(O)[C@H]1CC(C)=C(C)C(=O)O1`, the result in assay [6] was Active.

For the molecule `CC(=O)O[C@H]1C=CC(=O)[C@]2(C)[C@H]3CC[C@]4(C)[C@@H]([C@@](C)(O)[C@H]5CC(C)=C(C)C(=O)O5)CC[C@H]4[C@@H]3C[C@H]3O[C@]132`, the half-maximal inhibitory concentration (IC50) in assay [2] stood at 292 nM; in assay [3], 141 nM. For the same molecule, the Ratio in assay [4] was found to be 0.5. Further, the result in assay [6] was Active.

As to `CC1=C(C)C(=O)O[C@@H]([C@](C)(O)[C@H]2CC[C@H]3[C@@H]4C[C@H]5O[C@]56[C@@H](O)C=CC(=O)[C@]6(C)[C@H]4CC[C@]23C)C1` [WITHANOLIDE D], the half-maximal inhibitory concentration (IC50) amounted to 324 nM in assay [2] and 710 nM in assay [3]. In assay [1], the AUC came to 13. Besides, the Ratio in assay [4] amounted to 0.02. For the same molecule, the outcome in assay [6] was Active.

In assay [1], `CC(=O)OCC1=C(C)C[C@H]([C@@H](C)[C@H]2CC[C@H]3[C@@H]4C[C@H]5O[C@]56[C@@H](OC(C)=O)C=CC(=O)[C@]6(C)[C@H]4CC[C@]23C)OC1=O` registered an AUC of 351. Further, the outcome in assay [5] was Active.

For `CC1=C(CO)C(=O)O[C@@H]([C@@H](C)[C@H]2CC[C@H]3[C@@H]4C[C@H]5O[C@]56[C@H](O)C=CC(=O)[C@]6(C)[C@H]4CC[C@]23C)C1`, the IC50 in assay [2] came to 311 nM; in assay [3], 250 nM. Besides, the outcome in assay [7] was Active. Further, in assay [1], the AUC is given as 44. For the same molecule, the Ratio in assay [4] is 0.18.

Consider `CC(=O)OCC1=C(C)C[C@H]([C@@H](C)[C@H]2[C@@H](OC(C)=O)C[C@H]3[C@@H]4C[C@H]5O[C@]56[C@@H](OC(C)=O)C=CC(=O)[C@]6(C)[C@H]4CC[C@]23C)OC1=O`, for which the figures for the IC50 in assay [2] and in assay [3] were 59 nM and 88 nM, respectively. The molecule further came in with an AUC in assay [1] of 196. Besides, the Ratio in assay [4] amounted to 2.23. The result in assay [5] was Active.
